Test results as given in ChEMBL document CHEMBL1152496, “N-Terminal 2,3-diaminopropionic acid (Dap) peptides as efficient methylglyoxal scavengers to inhibit advanced glycation endproduct (AGE) formation” (Bioorg Med Chem, 2009).
Where a SMILES comes first, the peptide text is derived from it. [ ]: non-standard residue; d: D form. dDap = NC[C@@H](N)C(=O)O; Dap = NC[C@H](N)C(=O)O

What was measured:
[1] = Inhibition of alpha-dicarbonyls-induced advanced glycation end product formation assessed as protection against 100 eq. MG-induced insulin degradation at 3.75 mM after 24 hrs by RP-HPLC; set-up: scale not given: the % may be the effect or the level left; conditions: 3750 µM
[2] = Cytotoxicity in human EAhy926 cells assessed as viable cells at 1 mM after 48 hrs by MTT assay
[3] = Cytoprotective activity against MG-induced cytotoxicity in human EAhy926 cells assessed as viable cells at 1 mM after 48 hrs by MTT assay; conditions: EA.hy 926
[4] = Mutagenic activity in Salmonella Typhimurium at 51.7 uM after 60 hrs by Ames test in presence of human S9 fraction; conditions: salmonella enterica subsp. enterica serovar typhimurium, s9, 60 h
[5] = Mutagenic activity in Salmonella Typhimurium TA98 at 51.7 uM after 60 hrs by Ames test in presence of human S9 fraction; conditions: salmonella enterica subsp. enterica serovar typhimurium, s9, 60 h
[6] = Inhibition of alpha-dicarbonyls-induced advanced glycation end product formation assessed as protection against MG-induced loss of bovine pancreatic RNaseA enzyme activity after 48 hrs […]; format: physicochemical; set-up: concentration or dose not given beside the values; conditions: cattle
Outline: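 RNase A was pre-incubated with equimolar MG ± scavenger at 37 °C, pH 7.4. The glycated enzyme (10 µg/mL) was added to a methylene blue–yeast RNA solution (600 µg/mL RNA working concentration), and remaining activity was compared with control.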

[7] = Inhibition of alpha-dicarbonyls-induced advanced glycation end product formation assessed as protection against 5 eq. MG-induced insulin degradation at 3.75 mM after 24 hrs by RP-HPLC; format: physicochemical; set-up: scale not given: the % may be the effect or the level left; conditions: 3750 µM
Outline: (§1)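 Human insulin (34 µM) was incubated in 10 mM phosphate pH 7.4 with 0.1 M NaCl at 37 °C with MG, ± scavenger at 1.1 mol equiv relative to MG. The standard condition was MG 3.4 mM (100 equiv) with scavenger 3.75 mM for 24 h. Remaining intact insulin was quantified by C18 RP-HPLC (TFA water/acetonitrile gradient) against the insulin-alone control.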

[8] = Inhibition of alpha-dicarbonyls-induced advanced glycation end product formation assessed as protection against MG-induced insulin degradation at 3.75 mM after 2 days by RP-HPLC; format: physicochemical; set-up: scale not given: the % may be the effect or the level left; conditions: 48 h, 3750 µM
Outline: as §1

[9] = Inhibition of alpha-dicarbonyls-induced advanced glycation end product formation assessed as protection against MG-induced insulin degradation at 3.75 mM after 5 days by RP-HPLC; format: physicochemical; set-up: scale not given: the % may be the effect or the level left; conditions: 120 h, 3750 µM
Outline: as §1

[10] = Inhibition of alpha-dicarbonyls-induced advanced glycation end product formation assessed as protection against MG-induced insulin degradation at 3.75 mM after 7 days by RP-HPLC; format: physicochemical; set-up: scale not given: the % may be the effect or the level left; conditions: 168 h, 3750 µM
Outline: as §1

[11] = Inhibition of alpha-dicarbonyls-induced advanced glycation end product formation assessed as protection against 10 eq. MG-induced insulin degradation at 3.75 mM after 24 hrs by RP-HPLC; format: physicochemical; set-up: scale not given: the % may be the effect or the level left; conditions: 3750 µM
Outline: as §1

[12] = Inhibition of alpha-dicarbonyls-induced advanced glycation end product formation assessed as protection against 100 eq. MG-induced insulin degradation at 3.75 mM after 24 hrs by RP-HPLC; format: physicochemical; set-up: scale not given: the % may be the effect or the level left; conditions: 3750 µM
Outline: as §1

[13] = Inhibition of alpha-dicarbonyls-induced advanced glycation end product formation assessed as protection against MG-induced bovine pancreatic RNaseA degradation after 48 hrs by SDS-PAGE; format: physicochemical; conditions: cattle
Outline: (§2)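 Protein stock (10–15 mg/mL in phosphate buffer) was incubated with MG ± scavenger at 37 °C, pH 7.4, for 48 h, then stored at −20 °C until SDS–PAGE. For RNase A, MG was equimolar to protein and scavenger was 1.1 mol per mol MG.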

[14] = Inhibition of alpha-dicarbonyls-induced advanced glycation end product formation assessed as protection against MG-induced chicken lysozyme degradation after 48 hrs by SDS-PAGE; format: physicochemical
Outline: as §2

[15] = Inhibition of alpha-dicarbonyls-induced advanced glycation end product formation assessed as protection against MG-induced human glyoxalase1 degradation after 24 hrs by […]; format: physicochemical
Outline: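 Human glyoxalase I was incubated with MG (protein/MG 1/1) ± scavenger (1.1 or 2.2 equiv) at 37 °C, pH 7.4, for 24 h, then stored at −20 °C. Mobility shift was analysed by non-denaturing PAGE.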

[16] = Inhibition of alpha-dicarbonyls-induced advanced glycation end product formation assessed as protection against MG-induced loss of human glyoxalase1 enzyme activity after 48 hrs […]; format: physicochemical; set-up: scale not given: the % may be the effect or the level left; conditions: 24 h; in the assay text read “24 hrs” for “48 hrs”
Outline: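 Human glyoxalase I was pre-incubated with equimolar MG ± scavenger. Substrate hemithioacetal was formed from 2 mM MG and 2 mM reduced glutathione in 50 mM sodium phosphate pH 6.6 (20 min, 37 °C; ~600 µM) and equilibrated 15 min. Enzyme was then added, and S-D-lactoylglutathione formation was followed at 240 nm. One unit = 1 µmol per min.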

[17] = Mutagenic activity in Salmonella Typhimurium at 0.1 to 10 uM after 60 hrs by Ames test in absence of human S9 fraction; format: toxicity; conditions: salmonella enterica subsp. enterica serovar typhimurium, s9, 60 h
Outline: (§3)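 Ames assay used a mix of S. typhimurium TA7001–TA7006 and, separately, TA98. Test substance (10, 1, 0.1 µM; alone or with MG; MG alone 10 µM) was incubated ± human liver S9 at 37 °C for 90 min, then in indicator medium for 60 h. Positive controls were 2-aminoanthracene, 4-nitroquinoline N-oxide and 2-nitrofluorene; solvent was the negative control. Duplicate experiments, 48 wells per point.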

[18] = Mutagenic activity in Salmonella Typhimurium at 0.1 to 10 uM after 60 hrs by Ames test in presence of human S9 fraction; format: toxicity; conditions: salmonella enterica subsp. enterica serovar typhimurium, s9, 60 h
Outline: as §3

[19] = Mutagenic activity in Salmonella Typhimurium TA98 at 0.1 to 10 uM after 60 hrs by Ames test in presence of human S9 fraction; format: toxicity; conditions: salmonella enterica subsp. enterica serovar typhimurium, s9, 60 h
Outline: as §3

[20] = Mutagenic activity in Salmonella Typhimurium at 0.1 to 10 uM after 60 hrs by Ames test in absence of human S9 fraction and in presence of MG; format: toxicity; conditions: salmonella enterica subsp. enterica serovar typhimurium, s9, 60 h
Outline: as §3

[21] = Mutagenic activity in Salmonella Typhimurium TA98 at 0.1 to 10 uM after 60 hrs by Ames test in absence of human S9 fraction and in presence of MG; format: toxicity; conditions: salmonella enterica subsp. enterica serovar typhimurium, s9, 60 h
Outline: as §3

[22] = Mutagenic activity in Salmonella Typhimurium TA98 at 0.1 to 10 uM after 60 hrs by Ames test in presence of human S9 fraction and MG; format: toxicity; conditions: salmonella enterica subsp. enterica serovar typhimurium, s9, 60 h
Outline: as §3

| Structure (SMILES) | Activity [1] [%] | viability at 1000 µM [2] [%] | viability at 1000 µM [3] [%] | also measured |
| --- | --- | --- | --- | --- |
| NCCCC[C@H](NC(=O)[C@H](N)CN)C(=O)O |  | 81 | 43 |  |
| Nc1ccc2cc3ccccc3cc2c1 [2-AMINOANTHRACENE] |  |  |  | Activity [4]: Toxic; Activity [5]: Toxic |
| CCCCCCCCCCCCCCCCOC(=O)[C@H](CC(C)C)NC(=O)C(N)CN (single isomer, unassigned) | 74 | 23 | 33 |  |
| CC[C@H](C)[C@H](NC(=O)[C@@H](N)CN)C(=O)O (H-[Dap]-Ile-OH) | 75 | 86 | 79 | Activity [6]: 91% |
| CCCC[C@H](NC(=O)[C@@H](N)CN)C(=O)O |  | 94 | 74 |  |
| CC(C)C[C@H](NC(=O)[C@H](N)CN)C(=O)O | 83 |  |  | Activity [7]: 90%; Activity [8]: 88%; Activity [9]: 85%; Activity [10]: 88%; Activity [11]: 90%; Activity [12]: 83% |
| CC(C)[C@H](NC(=O)[C@@H](N)CN)C(=O)O (H-[Dap]-Val-OH) | 71 | 96 | 93 | Activity [13]: Active; Activity [14]: Active; Activity [6]: 91% |
| NCCCC[C@H](N)C(=O)O [LYSINE] | 0 |  |  |  |
| CC(C)(S)C(N)C(=O)O (racemic) [DL-PENICILLAMINE] | 69 | 86 | 61 |  |
| NCC(N)C(=O)O (single isomer, unassigned) [DIAMINOPROPANOIC ACID] |  | 81 | 67 |  |
| CC(C)C[C@@H](NC(=O)[C@@H](N)CN)C(=O)O |  | 87 | 71 |  |
| N=C(N)NCCC[C@H](N)C(=O)O [ARGININE] | 18 |  |  |  |
| NCCC(N)C(=O)O (racemic) | 40 |  |  |  |
| NC[C@H](N)C(=O)N[C@@H](Cc1ccccc1)C(=O)O |  | 78 | 67 |  |
| N=C(N)NN [PIMAGEDINE] | 85 | 94 | 75 | Activity [6]: 70% |

Now from value to compound, other results behind:

| Activity [1] [%] | Structure (SMILES) | viability at 1000 µM [2] [%] | viability at 1000 µM [3] [%] | also measured |
| --- | --- | --- | --- | --- |
| 69 | N[C@@H](CS)C(=O)O [CYSTEINE] |  |  |  |
| 61 | NC[C@@H](N)C(=O)N[C@H](CC(=O)O)C(=O)O |  |  |  |
| 14 | Cc1ncc(CO)c(CN)c1O [PYRIDOXAMINE] | 92 | 32 |  |
| 11 | CN(C)C(=N)N=C(N)N [METFORMIN] | 84 | 53 |  |
| 74 | NC[C@@H](N)C(=O)N[C@@H](Cc1ccc(C(F)(F)F)cc1)C(=O)O |  |  |  |
| 91 | CCCC[C@H](NC(=O)[C@H](N)CN)C(=O)O |  |  |  |
| 69 | NC[C@H](N)C(=O)NCCC(=O)O |  |  |  |
| 71 | C[C@@H](NC(=O)[C@H](N)CN)C(=O)O (H-[dDap]-[dA]-OH) | 72 | 71 | Activity [6]: 87% |
| 53 | NC[C@@H](N)C(=O)NC(Cc1ccc(F)cc1)C(=O)O (mixture of isomers) |  |  |  |
| 0 | NCCC(=O)N[C@@H](Cc1cnc[nH]1)C(=O)O [CARNOSINE] | 97 | 54 |  |
| 67 | NC[C@H](N)C(=O)NCC(=O)O (H-[Dap]-Gly-OH) | 57 | 54 | Activity [6]: 86% |
| 98 | NCC(N)C(=O)O (stereo not given) |  |  | Activity [6]: 20% |
| 84 | CC(C)C[C@@H](NC(=O)[C@H](N)CN)C(=O)O |  |  |  |
| 87 | CC(C)C[C@H](NC(=O)[C@@H](N)CN)C(=O)O | 78 | 69 | Activity [13]: Active; Activity [14]: Active; Activity [15]: Active; Activity [6]: 94%; Activity [16]: 96%; Activity [17]: Non-toxic; Activity [18]: Non-toxic; Activity [19]: Non-toxic; Activity [20]: Non-toxic; Activity [21]: Non-toxic; Activity [22]: Non-toxic |
| 77 | NC[C@H](N)C(=O)N1CCC[C@H]1C(=O)O (H-[Dap]-Pro-OH) |  |  |  |
| 66 | NC[C@@H](N)C(=O)N[C@H](Cc1ccccc1)C(=O)O |  |  | Activity [6]: 70% |
